# This is a sample that favours compounds with a hit; in the whole collection about 1.9% have one here.
# Cneo AK release: causes C. neoformans cell lysis; adenylate kinase release luminescence, 4 h; normalised: neutral wells 0, clomiphene wells 100; lysis activity, % at 15 µM; 0.2% of 360,000 active; AID 651654;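 active = mean lysis activity across replicates of at least 80%, whatever share of replicates individually reach that level; inactive = mean lysis activity below 80%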
#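 read-out = cell lysis signal | test system = log-phase Cryptococcus neoformans yeast cells | input = cells at 5 × 10^6 per mL | medium = fresh YPD growth medium | signal = luminescent adenylate kinase detection reagent | timing = 4 h at 37 °C static, read 1 h later | dosing = single dose | controls = Clomiphene as positive lysis control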
# RAD54 branch: inhibitors of human RAD54 branch migration | 0.14% of 360,000 active | inhibition, % at 10.4 µM | AID 602329 | RAD54 Holliday junction branch migration, FAM/BHQ fluorescence;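 active = mean normalized replicate activity at least 40 and at least half of replicates scoring 40 or more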;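 note: 0% = median of neutral control wells and 100% = median of positive control wells; inhibitors cause a drop in the FAM fluorescence signal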
# Target sequence (Q92698 whole entry, looked up): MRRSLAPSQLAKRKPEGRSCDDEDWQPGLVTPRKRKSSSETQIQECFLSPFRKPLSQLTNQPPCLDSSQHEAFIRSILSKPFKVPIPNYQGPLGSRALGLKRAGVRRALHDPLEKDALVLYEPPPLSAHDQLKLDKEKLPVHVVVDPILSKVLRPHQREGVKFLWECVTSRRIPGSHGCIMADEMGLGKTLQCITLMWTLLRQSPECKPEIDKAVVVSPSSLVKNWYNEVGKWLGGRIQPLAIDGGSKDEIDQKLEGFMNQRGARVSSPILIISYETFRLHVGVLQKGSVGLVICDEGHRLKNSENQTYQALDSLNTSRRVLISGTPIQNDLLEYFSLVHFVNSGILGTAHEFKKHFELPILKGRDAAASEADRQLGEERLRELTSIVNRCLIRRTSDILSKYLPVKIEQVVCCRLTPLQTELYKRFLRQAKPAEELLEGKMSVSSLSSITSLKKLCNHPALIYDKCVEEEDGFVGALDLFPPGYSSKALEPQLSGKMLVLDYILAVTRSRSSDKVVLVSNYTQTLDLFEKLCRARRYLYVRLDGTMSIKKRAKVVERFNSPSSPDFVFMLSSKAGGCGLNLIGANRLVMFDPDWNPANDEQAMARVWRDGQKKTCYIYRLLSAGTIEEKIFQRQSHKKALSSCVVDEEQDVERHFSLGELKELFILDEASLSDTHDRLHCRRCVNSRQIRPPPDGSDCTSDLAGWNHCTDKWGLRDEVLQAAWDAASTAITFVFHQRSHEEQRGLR
# Ecoli rRNA inh: selective bacterial rRNA inhibition in E. coli; E. coli WT GFP vs humanized-ribosome RFP mutants, fluorescence, 24 h; hits give low values; DMSO median 0, no signal -100; GFP signal change (wild-type ribosome), % (test concentration not listed); 1.6% of 350,000 active;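 active = significant combined selectivity score with lowered wild-type GFP, culture density cut under 30%, mutant RFP and density less affected; inactive = any of these conditions unmet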
# PglD inh: inhibitors of Campylobacter jejuni PglD acetyltransferase. purified PglD enzyme, DTNB colorimetric CoA detection. inhibition, % at 12.5 µM. 0.098% of 360,000 active. AID 602405; in the data active = inhibition above about 16%, passing the limit was not always enough
# RAD52 anneal inh: blocks human RAD52 DNA annealing; P43351; recombinant RAD52 DNA annealing, FRET fluorescence; inhibition, % at 18.7 µM; AID 651710; 0.46% of 360,000 active;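 active = every replicate showing at least 50% inhibition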
# Active calls of the source: *; · = no result given.
SMILES,Cneo AK release,RAD54 branch,Ecoli rRNA inh,PglD inh,RAD52 anneal inh
CC1Cc2cc(/C=C3/SC(=S)NC3=O)ccc2O1 (configuration not stated),-4.2,0.2,-19.8*,-0.7,-23.6
CO[C@@H]1CN(C)C(=O)c2ccc(NS(=O)(=O)c3cn(C)cn3)cc2OC[C@@H](C)N(C)C[C@@H]1C,46.9,-1.1,4.1,-1.1,15.9
O=S(=O)(c1ccc(F)cc1)N1C[C@@H]2[C@H](c3ccccc31)[C@@H](CO)N2Cc1ccccc1Cl,91.6*,-13.9,-13.6,5.2,-112.9
CCN(CC)CCNC(=O)c1ccc2c(c1NCCO)C(=O)c1ccccc1C2=O,-2.2,121.8*,-43.1,2.5,87.1*
O=C(CCn1c(=O)oc2ccccc21)N(Cc1ccccc1)c1ccccc1,-0.2,1.8,-23.2,-0.9,-7.5
COc1nc(Nc2cccc([N+](=O)[O-])c2)nc(OC)n1,·,·,4.7,·,-17.9
CCCC#Cc1cnc2c(c1)C(=O)N([C@H](C)CO)C[C@@H](C)[C@@H](CN(C)C(=O)Nc1cccc(F)c1)O2,0.8,-2.8,2.2,4.3,-21.7
COc1ccc(C2SCC(=O)N2Cc2ccccc2)cc1 (configuration not stated),-2.8,5.3,-2.6,2.9,-5.2
COc1cc(C)ccc1OCCOCCOc1cccc2ccc(C)nc12,5.8,1.2,-31.8*,2.8,-5.0
CC(=O)N1N=C(c2cccs2)CC1c1ccc(Br)cc1 (configuration not stated),-6.0,-4.0,-27.1,1.1,-0.8
COc1cccc(-c2ccc(C3[C@H]4CNC[C@@H]3N4C(=O)Nc3ccc4c(c3)OCO4)cc2)c1 (some centres not stated),·,·,-55.7,·,71.3*
Cc1cc(=O)c2ccccc2n1Cc1ccccc1,·,·,-21.7*,·,-21.6
COc1ccccc1-c1ccc(/C=N/O)o1,1.9,-5.2,-34.5*,-0.3,-27.4
O=C(C1CCCCC1)N1CCCc2ccccc21,-1.4,3.6,·,-2.8,·
O=C(NCc1ccccn1)[C@@H]1[C@@H](CO)[C@@H]2Cn3c(cccc3=O)[C@H]1N2CC1CCCCC1,-1.1,11.4,-4.1,1.2,57.3*
CC(C)NC(=O)N1CC2(C1)[C@H](c1ccccc1)[C@@H](CO)N2Cc1ccccc1,·,·,2.7,·,-6.6
O=C(NCc1ccc(S(=O)(=O)Nc2ccccc2Cl)s1)c1ccccc1,0.3,-1.0,-31.9*,8.6,-12.8
NC(=NCc1ccco1)NC(=O)c1ccc(Cl)cc1,·,·,-25.0*,·,-42.6
Cc1ccc(-c2cc(Cc3ccccc3)c(=O)[nH]n2)cc1,0.3,10.4,-36.5*,-6.4,-8.1
CCOC(=O)CNC(=O)c1cc2c(=O)[nH]c3ccc(C)cc3c2s1,0.1,-8.1,5.4,1.3,-4.0
CN1C(=O)c2cc(NC(=O)c3ccc(F)c(F)c3)ccc2OC[C@@H]2O[C@@H](CC(=O)N[C@H]3CCN(Cc4ccccc4)C3)CC[C@@H]21,20.5,-4.5,-4.0,-0.2,·
O=C(COC(=O)[C@@H]1CC(O)CN1S(=O)(=O)c1ccccc1[N+](=O)[O-])c1ccccc1 (some centres not stated),-0.2,-0.1,7.8,-1.3,-10.2
COc1ccc(Cl)cc1C(=O)NN=C1CCCC1,·,·,7.0,·,-13.2
O=C1Nc2ccccc2N=C(c2ccccc2)c2ccccc21,0.0,-1.5,-28.0*,8.2,-20.2
C[C@H](CO)N1C[C@H](C)[C@@H](CN(C)S(=O)(=O)c2cn(C)cn2)Oc2c(NC(=O)Nc3ccccc3)cccc2C1=O,96.7*,0.1,-1.2,-2.4,-5.4
CC(C)NC(=O)Nc1ccc2c(c1)C(=O)N([C@@H](C)CO)C[C@@H](C)[C@@H](CN(C)C(=O)c1ccncc1)OCCCC[C@@H](C)O2,111.1*,8.6,-4.1,1.7,12.1
CO[C@H]1CN(C)C(=O)c2ccc(NS(=O)(=O)c3ccc(-c4ccccc4)cc3)cc2OC[C@H](C)NC[C@H]1C,55.4,2.9,4.0,0.9,18.5
CO[C@H]1O[C@H](CO)[C@@H](OC(=O)Nc2ccccc2)[C@H](OC(=O)Nc2ccc3c(c2)OCO3)[C@@H]1OC(=O)Nc1ccc2c(c1)OCO2,99.7*,-8.8,·,2.5,-1.6
CCCC#Cc1ccc2c(c1)[C@H]1[C@H](CCN1S(=O)(=O)c1ccc(F)cc1)[C@@H](CO)N2,·,·,-4.0,·,·
COc1cc(CNc2ncc(-c3ccc(Br)cc3)n2C)cc(OC)c1OC,2.3,-6.2,-19.5*,-3.3,-15.8

# Source: PubChem BioAssay (Broad Institute)
